Screening results: PubChem, Columbia University Molecular Screening Center
INS promoter act = TRM-6 insulin promoter activation. 130,000 compounds, 0.81% hits. activation, % at 2 µM. TRM-6 cells, insulin promoter eGFP reporter, imaging; plate-scaled: unstimulated 0, stimulated control 100;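 active = activation at 2 µM above a set limit, confirmed on inspection of the cell images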;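 also: share of cells whose green reporter signal exceeds an intensity cutoff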
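material = TRM-6 human fetal islet cells, insulin promoter–eGFP reporter | input = 1,000 TRM-6 cells seeded per well | benchmarks = stimulated versus unstimulated wells as plate controls | measured by = automated fluorescence imaging of paraformaldehyde-fixed, Hoechst-counterstained cells, green channel | schedule = compound exposure 48 h, 37 °C | reagent = tamoxifen at 0.75 µM added at seeding for reporter induction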
Starred values were filed as active, the others as inactive; [ ] = remark or other dose. Many of the other results were omitted from the sample, so hits are more common in it than they were.

SMILES	INS promoter act
COc1cc2ncnc(NCc3ccc(C)cc3)c2cc1OC	230*
CC(C)(C)NC(=O)c1cnn(-c2ccccc2)c1NC(=O)c1ccccc1	0
CN(C)CCCC1(O)c2ccccc2C=Cc2ccccc21	223
O=C(CCc1ccccc1)NCCc1nc2ccccc2[nH]1	7
O=C(Nc1ccc(Cl)cc1)OCCn1nnnc1C(c1ccccc1)N1CCOCC1 (centres undefined)	89*
Cc1ccc(SCC(=O)NC(=O)c2ccc(S(=O)(=O)N(C)C)cc2)cc1C	-3
O=C(Nc1ccc(Cl)cn1)c1ccc(-c2cc(Cl)ccc2Cl)o1	3
CCc1nnc(NC(=O)/C=C/c2ccco2)s1	-6
Cc1ccc(S(=O)(=O)N2CCN(CC(=O)NC3CCCc4ccccc43)CC2)c(C)c1 (centres undefined)	0
COc1ccc(NC(=O)C2CC(=O)OC23CCOC(C)(C)C3)cc1 (centres undefined)	3
COc1cc2c3nnc(-c4ccc(F)cc4)c-3cn(Cc3cccc(F)c3)c2cc1OC	809*
CCOC(=O)C1CCCN(C(=O)C2CCN(S(=O)(=O)CC)CC2)C1 (centres undefined)	3
Cc1ccc(N=Nc2ccc(O)c3ncccc23)cc1	123
Cc1noc(C)c1S(=O)(=O)N1CCC(C(=O)NCCc2ccc(S(N)(=O)=O)cc2)CC1	-10
CCC1Cc2c(nc3c4c(nc(N5CCOCC5)c(C#N)c24)NC(C)=N3)O1 (centres undefined)	23
Cc1ccc(OCC(=O)Nc2ccc(S(=O)(=O)N3CCN(C)CC3)cc2)cc1	406*
COc1ccc(C2OC(=O)CC2C(=O)NCc2ccccc2Cl)cc1OC (centres undefined)	-8
Cc1ccc(NS(=O)(=O)c2ccc(CCC(=O)N3CCOCC3)cc2)cc1	188
Cc1ccc(S(=O)(=O)NCC(=O)OCC(=O)Nc2cccc(S(=O)(=O)NC3=NCCCCC3)c2)cc1	-78
c1ccc(CC2CCN(C3=Nc4cccc5cccc3c45)CC2)cc1	83*
CN1/C(=C\C=Nc2ccc3ccccc3c2)C(C)(C)c2ccccc21	6
CCOc1ccc2c(c1)C(C)=CC(C)(C)N2C(=O)Nc1ccccc1	81*
Cc1cccc(OCc2n[nH]c(=S)n2C2CCCCC2)c1	-75
Cc1ccc(OCCN2C(=O)NC3(CCc4ccccc4C3)C2=O)cc1 (centres undefined)	6
N#C/C(=C\c1ccc(N2CCOCC2)o1)c1nc2ccccc2[nH]1	142*
SMILES	INS promoter act
CC(C)c1cccc(C(C)C)c1NC(=O)Cn1c(=O)cnc2ccccc21	8
Cc1ccc(C(=O)COC(=O)CNC(=O)C(c2ccccc2)c2ccccc2)cc1[N+](=O)[O-]	7
Cc1cc(C)c2[nH]c(=O)c(CN(Cc3cccs3)C(=S)NCC3CCCO3)cc2c1 (centres undefined)	-8
c1cc2c3c(cccc3c1)C(N1CCN(C3=Nc4cccc5cccc3c45)CC1)=N2	-7
CO/N=C(/C)CCS(=O)(=O)c1ccccc1	7
CCOc1ccc(N2C(=O)CC(SCC(=O)O)C2=O)cc1 (centres undefined)	7
Cc1nnc(SCC2CCCO2)n1-c1ccccc1 (centres undefined)	8
COc1ccccc1Oc1coc2c(CN3CCN(C)CC3)c(O)ccc2c1=O	8
CCOc1ccccc1-n1c(SCC(N)=O)nnc1-c1ccccc1	154*
Cc1nn(C)cc1C(C(=O)NC1CCCCC1)N(C(=O)Cc1cccs1)c1ccc(C(C)C)cc1 (centres undefined)	200*
CCN(CC)c1ccc2cc(-c3nc(-c4ccc(OC)cc4)cs3)c(=O)oc2c1	223*[fluoresces]
C=CCSc1ncc(C#N)c(N)n1	8
O=C(Oc1ccc2ccc(OC(=O)N3CCCCCC3)cc2c1)N1CCCCCC1	-7
CCNC(=O)NC(=O)C(C)OC(=O)C1CCN(S(=O)(=O)c2ccc(C)c(C)c2)CC1 (centres undefined)	108
CC(C)Cn1c(N)c(C(=O)COC(=O)C2CC(=O)N(Cc3ccccc3Cl)C2)c(=O)n(C)c1=O (centres undefined)	6
O=C(N/N=C/c1c[nH]c2ccccc12)c1[nH]c2ccc(Br)cc2c1-c1ccccc1	233
CC(NC(=O)Cc1c(F)cccc1Cl)C1CCCO1 (centres undefined)	-3
Cc1ccnc(SCC(=O)c2ccc(Br)cc2)c1C#N	-61
COCCNC(=O)Cn1c(=O)n(CCCCCC(=O)NCc2ccc3c(c2)OCO3)c(=O)c2sccc21	-72
CCCC(=O)Nc1ccc(C(=O)Nc2nnc(COCC)s2)cc1	408*
O=S(=O)(NCCc1cn2ccccc2n1)c1ccc2c(c1)CCCC2	198
CCc1ccc(C(C(=O)NC(C)(C)CC)N(Cc2ccco2)C(=O)Cn2nnc3ccccc32)cc1 (centres undefined)	360
CCOC(=O)/C(C#N)=C1/C=CN(C)C=N1	0
c1ccc(-c2nc3nc4ccccc4nc3n2Cc2ccco2)cc1	200*
O=c1cc(CS(=O)(=O)c2ccccc2)nc(-c2ccncc2)[nH]1	331*
SMILES	INS promoter act
CC(=O)Nc1ccc(NC(=O)C(C)OC(=O)c2ccc(C)s2)cc1 (centres undefined)	0
CC(C)OC(=O)C1C(=O)CC(C)(O)C(C(=O)OC(C)C)C1c1cccc(O)c1 (centres undefined)	0
Clc1cccc2c1Sc1ccccc1CC2N1CCNCC1 (centres undefined)	3
N#CC(C#N)=C1C=C2C=C(N3CCCCC3)CCC2CC1 (centres undefined)	212*
COC(=O)C1=C(C)NC(=O)NC1c1ccc(-c2ccc(F)cc2)o1 (centres undefined)	-6
Cc1cccc(OCCCC(=O)NC(C)c2ccccc2)c1 (centres undefined)	85*
C=CCN1CCN(c2ccncc2S(=O)(=O)N2CCOCC2)CC1	-5
O=C(CCn1cnc2ccccc2c1=O)Nc1cccc(Cl)c1	9
C=CCn1cc(C(=O)N2CCc3ccccc3C2)c(=O)c2cc(S(=O)(=O)N(CC)CC)ccc21	400*
COc1cccc(N/C=C/C(=O)c2ccc(Br)cc2)c1	4
COc1ccc(C/C(N)=N/OC(C)=O)cc1OC	8
CN1C(=O)/C(=C/c2ccccc2OCc2cccc(F)c2)N(C)C1=S	5
CCc1ccc(NC(=S)N2CCN(c3cccc(C(F)(F)F)c3)CC2)cc1	0
O=C(CSc1nnc(SCc2cccc3ccccc23)s1)N/N=C/C=C/c1ccccc1[N+](=O)[O-]	0
COc1cccc(N2CCN(CC(=O)NC(=O)NCc3ccco3)CC2)c1	-8
O=C(NCc1ccc(OC(F)(F)F)cc1)C1CC(c2ccccc2[N+](=O)[O-])=NO1 (centres undefined)	-7
Cn1c(CN2CCCC2)nc2cc(NC(=O)COc3ccc([N+](=O)[O-])cc3)ccc21	167
Cc1ccc(C(=O)NCc2cccnc2)cc1S(=O)(=O)Nc1ccccc1	10
COc1ccc(NC(=O)CSc2nncn2C)cc1OC	-71
Clc1cccc(Cl)c1-c1nnc2cccc(Cl)n12	342
Cc1nc(N)nc(-c2ccccc2O)n1	0
COC(=O)c1ccc2c(=O)n(-c3ccccc3F)c(=S)[nH]c2c1	-100
COc1ccc(NC(=O)c2cncc(Br)c2)cc1S(N)(=O)=O	-7
